Consider six molecules from ChEMBL document CHEMBL4177701, “A novel series of enoyl reductase inhibitors targeting the ESKAPE pathogens, Staphylococcus aureus and Acinetobacter baumannii” (Bioorg Med Chem, 2018).

SMILES strings stand for the structures. Converted amounts (≈) assume the structure as drawn. The source made the active and inactive calls. The rule behind the calls is not given here. Where only a bound is given, the exact number is not on record here.

The nature of assay [1]: Competitive inhibition of Acinetobacter baumannii 2208 ATCC 19606 FabI using crotonyl-CoA as substrate in presence of NADPH/NADH after 10 mins by fluorescence assay. Set-up: species or system Acinetobacter baumannii ATCC 19606 = CIP 70.34 = JCM 6841.
The subject of assay [2] is Staphylococcus aureus. Kind of assay: Antibacterial activity against Staphylococcus aureus RN4220 over-expressing FabI by microbroth dilution method. In kind it is functional. The procedure, abridged: (§1)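 Broth microdilution MIC; reported value is mean of at least two runs, within two-fold experimental uncertainty.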
Background: Dilution methods test growth across graded concentrations, often in twofold steps.

In assay [3] the test system is Staphylococcus aureus. Kind of assay: Antibacterial activity against methicillin-resistant Staphylococcus aureus subsp. aureus Rosenbach ATCC 43300 by microbroth dilution method. In kind it is functional. The essentials: as §1
Assay [4] concerns the target T1, Enoyl-[acyl-carrier-protein] reductase [NADPH] FabI (Staphylococcus aureus, UniProt Q6GI75).
T1 sequence (Q6GI75 whole entry): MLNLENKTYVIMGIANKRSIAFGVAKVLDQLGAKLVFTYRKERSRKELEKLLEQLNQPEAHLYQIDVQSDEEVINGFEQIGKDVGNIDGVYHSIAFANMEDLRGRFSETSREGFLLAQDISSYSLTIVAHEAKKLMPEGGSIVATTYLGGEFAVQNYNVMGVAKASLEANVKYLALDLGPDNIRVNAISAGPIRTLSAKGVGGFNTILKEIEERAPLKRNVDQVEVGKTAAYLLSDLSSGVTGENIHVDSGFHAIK
Kind of assay: Competitive inhibition of Staphylococcus aureus subsp. aureus Rosenbach ATCC 43300 FabI using crotonyl-CoA as substrate in presence of NADPH/NADH after 10 mins by fluorescence assay.

The test system of assay [5] is Acinetobacter baumannii. As to the kind of experiment: Antibacterial activity against Acinetobacter baumannii 2208 ATCC 19606 by microbroth dilution method. The settings on record: ATCC 19606 = CIP 70.34 = JCM 6841 2208. In kind it is functional. The essentials:
(§2)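 Microbroth dilution MIC; each value is the mean of at least two runs, within two-fold experimental uncertainty.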

Assay [6] deals with T1, Enoyl-[acyl-carrier-protein] reductase [NADPH] FabI. As to the kind of experiment: Inhibition of Staphylococcus aureus subsp. aureus Rosenbach ATCC 43300 FabI using crotonyl-CoA as substrate in presence of NADPH/NADH after 10 mins by fluorescence assay. The procedure, abridged: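 SaFabI enzyme, 300 nM, in 50 mM MES/100 mM NaCl with 200 μM NADPH, 0.1 mg/mL BSA, 0.01% triton; started with 400 μM crotonyl-CoA. NADPH fluorescence at 340/460 nm. Compounds 0.4 nM–200 μM. Slopes over first 10 min compared with DMSO control for % inhibition. At least two independent experiments, each in duplicate. Two-fold experimental uncertainty.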

In assay [7] the target is T2, Enoyl-[acyl-carrier-protein] reductase [NADPH] FabI (Staphylococcus aureus) (UniProt Q6GI75).
T2 sequence (whole entry): T1 sequence (Q6GI75 whole entry)
Kind of assay: Binding affinity to Staphylococcus aureus subsp. aureus Rosenbach ATCC 43300 FabI by SPR assay. (In general: Surface plasmon resonance follows binding to a sensor surface in real time, without labels.)

Assay [8] relates to Escherichia coli. Kind of assay: Antibacterial activity against Escherichia coli BW25113 mutant by microbroth dilution method. In kind it is functional. The procedure, abridged:
as §1

In assay [9] the test system is Acinetobacter baumannii ATCC 19606 = CIP 70.34 = JCM 6841. Kind of assay: Binding affinity to Acinetobacter baumannii 2208 ATCC 19606 FabI by SPR assay.
A short description of assay [10]: Inhibition of Acinetobacter baumannii 2208 ATCC 19606 FabI using crotonyl-CoA as substrate in presence of NADPH/NADH after 10 mins by fluorescence assay. Set-up: species or system Acinetobacter baumannii ATCC 19606 = CIP 70.34 = JCM 6841. The procedure, abridged:
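AbFabI, 200 nM, in 50 mM MES/100 mM NaCl with 200 μM NADH, 0.1 mg/mL BSA and 0.01% triton. Reaction started with 300 μM crotonyl-CoA. NADH fluorescence read at 340/460 nm. Compounds tested at 0.4 nM–200 μM. Initial 10-min slopes were compared with a DMSO no-compound control. At least two independent experiments, each in duplicate; two-fold uncertainty.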

The subject of assay [11] is Escherichia coli. As to the kind of experiment: Antibacterial activity against Escherichia coli BW25113 harboring TolC deletion mutant by microbroth dilution method. In kind it is functional. The procedure, abridged:
as §1

For assay [12], the system named is Acinetobacter baumannii. Kind of assay: Synergistic antibacterial activity against Acinetobacter baumannii 2208 ATCC 19606 in presence of colistin by checkerboard method. In kind it is functional. The following applies: ATCC 19606 = CIP 70.34 = JCM 6841 2208.
The subject of assay [13] is Acinetobacter baumannii. As to the kind of experiment: Synergistic antibacterial activity against Acinetobacter baumannii 2208 ATCC 19606 assessed as colistin MIC by checkerboard method. In kind it is functional. The settings on record: ATCC 19606 = CIP 70.34 = JCM 6841 2208.
In assay [14] the test system is Acinetobacter baumannii. As to the kind of experiment: Synergistic antibacterial activity against Acinetobacter baumannii 2208 ATCC 19606 assessed as fractional inhibitory concentration in presence of colistin by checkerboard method. In kind it is functional, ATCC 19606 = CIP 70.34 = JCM 6841 2208.
Assay [15] relates to HepG2. As to the kind of experiment: Cytotoxicity against human HepG2 cells assessed as reduction in cell viability after 24 hrs in presence of 0.5% FBS by MTT assay. In kind it is cell-based. The following applies: HepG2, 24 h. The procedure, abridged: (§3)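 HepG2 cells in EMEM with either 10% FBS or 0.5% FBS plus 10% Cell-Ess serum replacement. Seeded at 25,000 cells/well and incubated overnight at 37 °C, 5% CO2. Treated 24 h at 100–3 μg/mL, with matched DMSO controls. MTT added for 2 h, formazan extracted in DMSO, absorbance read at 570 nm. Run in duplicate; IC50 taken from the viability plot against the DMSO control.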
A general note: Tetrazolium assays rely on reduction of a dye to a coloured formazan, in cell work by metabolically active cells.

The subject of assay [16] is HepG2. As to the kind of experiment: Cytotoxicity against human HepG2 cells assessed as reduction in cell viability after 24 hrs in presence of 10% FBS by MTT assay. In kind it is cell-based. The following applies: HepG2, 24 h. The procedure, abridged: as §3
Assay [17] deals with Staphylococcus aureus. As to the kind of experiment: Antibacterial activity against Staphylococcus aureus Newman by microbroth dilution method. In kind it is functional. The essentials: as §2
Assay [18] concerns Staphylococcus aureus. As to the kind of experiment: Antibacterial activity against Staphylococcus aureus RN4220 by microbroth dilution method. In kind it is functional. The procedure, abridged: as §1

As a reminder, the Ki is a dissociation constant, usually derived from enzyme kinetics or from competition with a known ligand. In general, MIC refers to the lowest concentration found to suppress growth. Broadly, the IC50 is the concentration that gives 50% inhibition. In the case of `COc1ccccc1C1CCN(C(=O)/C=C/c2ccc(NC(C)=O)cc2)C1` (racemic), the Ki in assay [1] is > 50 µM; in assay [4], > 37.1 µM. Besides, the MIC against Staphylococcus aureus [2], in the assay with Staphylococcus aureus [3], against Acinetobacter baumannii [5] and against Escherichia coli [8] was > 200 µg/mL throughout. For the same molecule, the IC50 in assay [6] and in assay [10] was > 100 µM throughout. In addition, the result in assay [7] and in assay [9] was Active.
Consider `CC(=O)Nc1ccc(CC(=O)N2CCC(c3ccccc3)C2)cc1` (racemic), for which the values for the inhibitory constant (Ki) in [1] and in [4] were > 50 µM and > 37.1 µM, respectively. Besides, the MIC in the assay on Staphylococcus aureus [2], in the assay with Staphylococcus aureus [3], in the assay on Escherichia coli [11] and in the assay with Acinetobacter baumannii [5] was > 200 µg/mL each time. For the same molecule, the concentration for half-maximal inhibition (IC50) in assay [6] and in assay [10] was > 100 µM throughout. In addition, the outcome in [7] and in [9] was Active.
As to `CC(=O)Nc1ccc(CC(=O)N2CCC(c3ccc4c(c3)OCO4)C2)cc1` (racemic), the Ki is > 50 µM in assay [1] and > 37.1 µM in assay [4]. In addition, the MIC against Staphylococcus aureus [2], against Staphylococcus aureus [3], against Acinetobacter baumannii [5] and against Escherichia coli [8] was > 200 µg/mL each time. The IC50 in assay [6] and in assay [10] was > 100 µM each time. Besides, the outcome in assay [7] and in assay [9] was Active.
Regarding `COc1ccccc1C1CCN(C(=O)Cc2c(F)cccc2F)C1` (racemic), the values for the Ki in [1] and in [4] were 1.5 µM and 2.1 µM, respectively. For the same molecule, the MIC was > 200 µg/mL with Staphylococcus aureus [3]; > 200 µg/mL with Acinetobacter baumannii [5]; 50 µg/mL in the assay with Acinetobacter baumannii [12]; 0.19 µg/mL in the assay with Acinetobacter baumannii [13]; > 200 µg/mL in the assay with Escherichia coli [8]; 151 µM (≈ 50 µg/mL) in the assay with Staphylococcus aureus [17]. Moreover, the outcome in assay [7] and in assay [9] was Active. Also, the FIC in the assay on Acinetobacter baumannii [14] was determined as 0.38. The IC50 in the assay with HepG2 [15] worked out at 65 µg/mL; with HepG2 [16], 279 µg/mL; in assay [10], 3 µM.
Regarding `O=C(Cc1c(F)cccc1F)N1CCC(c2ccccc2)C1` (racemic), the figures for the Ki in assay [1] and in [4] were 3.5 µM and 0.7 µM, respectively. In addition, the MIC with Staphylococcus aureus [2] was > 200 µg/mL; against Staphylococcus aureus [3], > 200 µg/mL; with Acinetobacter baumannii [5], > 200 µg/mL; with Acinetobacter baumannii [12], 25 µg/mL; in the assay on Acinetobacter baumannii [13] it was 0.19 µg/mL; in the assay on Escherichia coli [8] it was > 200 µg/mL. Moreover, the MIC turned out to be 50 µg/mL (≈ 166 µM) with Staphylococcus aureus [18] and 166 µM (≈ 50 µg/mL) against Staphylococcus aureus [17]. In addition, the outcome in [7] and in [9] was Active. For the same molecule, in the assay on Acinetobacter baumannii [14], the FIC turned out to be 0.25. Also, the figures for the IC50 (with HepG2 [15]; in the assay on HepG2 [16]; in [10]) were > 200 µg/mL, 237 µg/mL and 6.9 µM, respectively.
`COc1ccccc1C1CCN(C(=O)Cc2ccc(NC(C)=O)cc2)C1` (racemic): the Ki in assay [1] was > 50 µM; in assay [4], > 37.1 µM. Further, the MIC in the assay with Staphylococcus aureus [2], against Staphylococcus aureus [3], in the assay with Acinetobacter baumannii [5] and against Escherichia coli [8] was > 200 µg/mL each time. The IC50 in assay [6] and in [10] was > 100 µM in each case. For the same molecule, the result in assay [7] and in assay [9] was Active.
